Screens deposited in PubChem BioAssay by Broad Institute.
Xi reactivation: reactivates the inactive X chromosome in mouse fibroblasts | XiGFP mouse fibroblasts, % GFP-positive cells imaging, 3 d; cells co-treated with 5-aza-dC sensitizer; scaled so ellipticine positive control = 100% | activation, % at 7.58 µM | 0.055% of 360,000 active;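 active = mean normalized replicate activation at least 10% and every replicate at or above 10%; inconclusive = only one of the two criteria met; inactive = mean below 10% and not all replicates reach 10%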;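 also: 0% = median of on-plate neutral control wells and 100% = ellipticine 6 µM median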
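Material: SV40-immortalized XiGFP fibroblast cells, line 68-5-11 | Buffer or medium: DMEM containing 5-aza-dC | Dosing: One concentration, pinned | Times: 3 d treatment, 15 min room-temperature fixation | Controls: Ellipticine 6 µM positive control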
Cneo AK release: Cryptococcus neoformans lysis via adenylate kinase release; C. neoformans lysis, adenylate kinase release luminescence, 4 h; normalised: neutral wells 0, clomiphene wells 100; lysis activity, % at 15 µM; 0.2% of 360,000 active;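 active = mean lysis activity across replicates of at least 80%, whatever share of replicates individually reach that level; inactive = mean lysis activity below 80%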
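Schedule: static 4 h at 37 °C with compound, 1 h detection; system: C. neoformans cells; benchmarks: Clomiphene as positive control; buffer or medium: fresh YPD medium; measure: luminescence rise reflecting yeast cell lysis; measured by: luminescent adenylate kinase detection reagent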
Statin myotox sup: protects C2C12 myotubes from simvastatin toxicity. ATP luminescence, 48 h; scaled: DMSO 0, geranylgeraniol control 100. rescue of ATP level, % at 7.49 µM. 0.78% of 330,000 active. AID 602340;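 active = mean ATP rescue above about 67%, or every replicate alone reaching that limit, limit read from the data, passing the limit was not always enough; inconclusive = no clear call, values can overlap the other calls; inactive = mean under the limit and some replicate under it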;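 also: myotubes were challenged with 10 µM simvastatin during compound exposure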
DENV2 CPE rescue: protects cells from dengue virus 2 cytopathic effect; DENV2-infected cells, cytopathic effect rescue, plate reader; CPE inhibition, % at 9.99 µM; 1.7% of 350,000 active; in the data active = CPE inhibition above about 20%, passing the limit was not always enough; inconclusive = no clear call, values can overlap the other calls; tested in BHK-21 cells;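 also: 0% = median of neutral control wells and 100% = median of positive control wells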
Active calls of the source: *; u = inconclusive; x = not tested or not shown; ! = repeats disagree. Only some compounds are listed: those with a hit (about 2.1% of all), similar ones and a draw of the others.

SMILES	Xi reactivation	Cneo AK release	Statin myotox sup	DENV2 CPE rescue
Cc1noc(C)c1NC(=O)Nc1cccc2c1O[C@@H](CN(C)Cc1ccc(C(=O)O)cc1)[C@H](C)CN([C@@H](C)CO)C2=O	-1	-2	9	8
C[C@@H]1CN([C@@H](C)CO)C(=O)Cc2cc(NC(=O)C3CC3)ccc2O[C@H]1CN(C)S(=O)(=O)c1ccc(Cl)cc1	0	-3	3	70*
Nc1nc(Nc2ccccc2)sc1C(=O)c1ccccc1	0	1	x	-7
COc1ccc(N2CCN(CC(O)COc3ccc(F)cc3)CC2)cc1 (stereo unspecified)	0	-2	4	52*
COc1cc(CNC(C)(C)C)cc(Br)c1OCc1cccs1	0	-3	x	x
O=C(CN1CCN(c2cccc(C(F)(F)F)c2)CC1)N(C1CCCC1)C1CCS(=O)(=O)C1 (stereo unspecified)	0	2	1	51*
CO[C@H]1CN(C)C(=O)c2cc(NC(=O)c3ccc(Oc4ccccc4)cc3)ccc2OC[C@H](C)NC[C@@H]1C	0	5	-57	0
COc1ccc(NC(=O)N(C)C[C@H]2Oc3c(NC(=O)c4nc5ccccc5s4)cccc3C(=O)N([C@@H](C)CO)C[C@@H]2C)cc1	1	-9	x	15
CN(C)S(=O)(=O)c1cccc(C(=O)Nc2ccccc2C(=O)NC2CC2)c1	0	-1	1	54*
NC(=O)C1CCN(C(=O)c2cnn(-c3ccccc3)c2NC(=O)c2ccco2)CC1	x	-2	98*	x
C[C@@H]1CCCCO[C@@H](CN(C)C(=O)C2CCCCC2)[C@H](C)CN([C@@H](C)CO)C(=O)c2cc(NC(=O)Nc3ccc(F)cc3)ccc2O1	0	3	x	25*
C[C@@H]1CN([C@H](C)CO)C(=O)c2cc(NC(=O)C3CC3)ccc2O[C@@H]1CN(C)Cc1ccc2c(c1)OCO2	0	1	18	7
CCS(=O)(=O)N1CCCCN2[C@H](C1)[C@H](c1ccc(C#Cc3ccccn3)cc1)[C@@H]2CO	0	3	11	52*
COc1ccccc1CC(Cc1nc2ccccc2[nH]1)c1nc2ccccc2[nH]1 (stereo unspecified)	0	x	x	-2
Cc1noc(C)c1NC(=O)Nc1ccc2c(c1)C(=O)N([C@H](C)CO)C[C@@H](C)[C@@H](CN(C)C(=O)Nc1ccccc1)OCCCC[C@@H](C)O2	0	4	45	23*
O=C(Nc1ccc(Cl)c(Cl)c1)N[C@H]1CC[C@@H](CCn2cc(C3CC3)nn2)O[C@H]1CO	0	-2	6	-5
O=C(C[C@@H]1CC[C@@H](NC(=O)c2ccncc2)[C@H](CO)O1)NCC1CCCCC1	0	-2	5	19
CC1CCCCC12NC(=O)N(CC(=O)NCc1cccs1)C2=O (stereo unspecified)	0	0	11	29*
CO[C@H]1CN(C)C(=O)c2ccc(NC(=O)C3CCOCC3)cc2OC[C@@H](C)N(Cc2cccnc2)C[C@H]1C	0	0	-13	-2
Cc1noc(C)c1NC(=O)N[C@@H]1C=C[C@@H](CC(=O)NCc2ccc(Cl)c(Cl)c2)O[C@@H]1CO	0	0	2	13
CC1(C)CC(=O)C2=C(C1)Nc1cc3c(cc1C2c1ccc(F)cc1)OCO3 (stereo unspecified)	x	-1	49	x
Cc1ccc(S(=O)(=O)N(C)C[C@@H]2Oc3ccc(NS(C)(=O)=O)cc3CC(=O)N([C@@H](C)CO)C[C@H]2C)cc1	0	-1	-30	-2
CCCNC(=O)C[C@@H]1C[C@@H]2c3cc(NC(=O)Nc4ccc(OC)cc4)ccc3O[C@@H]2[C@@H](CO)O1	0	-7	-1	-2
CCC(=O)N1C[C@@H](C)[C@@H](OC)CN(C)C(=O)c2ccc(NC(=O)Nc3ccc(Cl)cc3)cc2OC[C@H]1C	0	-3	12	80*
Cc1ccc(S(=O)(=O)Nc2ccc3c(c2)CC(=O)N([C@H](C)CO)C[C@H](C)[C@@H](CN(C)S(=O)(=O)c2ccc(C)cc2)O3)cc1	0	0	64	67*
SMILES	Xi reactivation	Cneo AK release	Statin myotox sup	DENV2 CPE rescue
Cc1cc(C(=O)CSc2nnnn2-c2ccccc2)c(C)n1CCc1ccccc1	x	-1	107*	x
O=[N+]([O-])c1cccc(COc2ccccc2CN2CCCC2)c1	0	2	-8	58*
O=C(Nc1ccccc1F)N[C@H]1CC[C@@H](CCNC(=O)C2CCC2)O[C@@H]1CO	0	-4	-8	-2
O=C(c1ccc(F)cc1)N1CCCCN2[C@@H](CO)[C@@H](c3ccc(C#CC4(O)CCCC4)cc3)[C@@H]2C1	0	-3	x	36*
CC(C)CC1(C)NC(=O)NC1=O (stereo unspecified)	x	5	117*	x
C/C=C/c1cnc2c(c1)C(=O)N([C@H](C)CO)C[C@@H](C)[C@@H](CN(C)C(=O)C1CCCCC1)O2	-1	95*	24	-5
CO[C@H]1CN(C)C(=O)c2cc(NC(=O)c3ccccc3F)ccc2OC[C@H](C)N(C(C)=O)C[C@H]1C	0	95*	-2	x
COCCNC(=S)N1CCN(S(=O)(=O)c2ccc(Cl)s2)CC1	0	0	0	45*
C[C@@H]1CCCCO[C@@H](CN(C)C(=O)c2ccccc2)[C@@H](C)CN([C@H](C)CO)C(=O)c2cc(NC(=O)CCC(F)(F)F)ccc2O1	0	-2	x	93*
CCN(Cc1ccccc1)c1ccc(/C=N/N=C(N)N)cc1	0	4	x	1
C[C@@H]1CN([C@@H](C)CO)C(=O)c2cc(NS(=O)(=O)c3ccccc3)ccc2O[C@@H](C)CCCCO[C@@H]1CN(C)CC1CCCCC1	0	3	-91	55*
O=C(NCCS(=O)(=O)NCc1ccc(F)cc1)c1ccc2c(c1)OCO2	0	3	5	75*
C[C@@H]1CCCCO[C@@H](CN(C)S(C)(=O)=O)[C@H](C)CN([C@@H](C)CO)C(=O)c2cc(N(C)C)ccc2O1	0	-1	52	1
COc1cc(CNc2ncnc3c2ncn3[C@H]2CN(Cc3cccc4ccccc34)C[C@@H](CO)O2)cc(OC)c1OC	0	0	166*	6
COc1ccc(S(=O)(=O)NC(CC(=O)NCc2ccc3c(c2)OCO3)c2ccco2)cc1 (stereo unspecified)	x	0	117*	x
C[C@@H]1CN([C@@H](C)CO)C(=O)c2cc(C#CCN(C)C)cnc2O[C@H]1CN(C)Cc1ccccc1F	-1	-1	16	-6
COCCNC(=O)C1CCC(CNS(=O)(=O)c2ccc(F)cc2)CC1 (stereo unspecified)	0	1	9	34*
CCCC[C@@H]1CCCO[C@@](C(=O)NCc2ccccn2)(C(F)(F)F)C1	0	61	-6	u
C#CCOCCOCCOCCNc1nc(N2CCN(C(=O)[C@H](CCCN=C(N)N)n3cc(C(N)[C@@H](C)CC)nn3)CC2)nc(N2CCN(C(=O)[C@H](CC(N)=O)n3cc([C@@H](N)C(C)C)nn3)CC2)n1 (stereo partly specified)	0	3	0	37*
C[C@H](CO)N1C[C@H](C)[C@H](CN(C)C(=O)Nc2ccc(F)cc2)OCCCC[C@H](C)Oc2ccc(NS(=O)(=O)c3ccc(Cl)cc3)cc2C1=O	1	10	x	6
